Common to all, as to assay type: cell-based
In experiment [1] the target is T1, DNA-PK/Ku70/Ku85 (Homo sapiens) (UniProt P78527+P12956+P13010). Description: Inhibition of DNAPK ATP labeling site harbouring GHDEREHPFLVKGGEDLR in human A-375 cells at 5 uM by KiNativ Profiling analysis relative to control. In a few lines: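 A375 melanoma cells treated live with compound at 5 μM, then lysed. Lysates were labeled with a lysine-reactive ATP or ADP-biotin probe (KiNativ). Read-out is how well the compound protects each kinase labeling site from probe labeling.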

In experiment [2] the target is Cyclin-dependent kinase 17 (Homo sapiens) (UniProt Q00537). Description: Inhibition of PCTAIRE2 Lys1 labeling site harbouring SKLTENLVALKEIRLEHEEGAPCTAIR in human A-375 cells at 5 uM by KiNativ Profiling analysis relative to control.
Cyclin-dependent kinase 17 (Homo sapiens), sequence (Q00537 whole entry, looked up): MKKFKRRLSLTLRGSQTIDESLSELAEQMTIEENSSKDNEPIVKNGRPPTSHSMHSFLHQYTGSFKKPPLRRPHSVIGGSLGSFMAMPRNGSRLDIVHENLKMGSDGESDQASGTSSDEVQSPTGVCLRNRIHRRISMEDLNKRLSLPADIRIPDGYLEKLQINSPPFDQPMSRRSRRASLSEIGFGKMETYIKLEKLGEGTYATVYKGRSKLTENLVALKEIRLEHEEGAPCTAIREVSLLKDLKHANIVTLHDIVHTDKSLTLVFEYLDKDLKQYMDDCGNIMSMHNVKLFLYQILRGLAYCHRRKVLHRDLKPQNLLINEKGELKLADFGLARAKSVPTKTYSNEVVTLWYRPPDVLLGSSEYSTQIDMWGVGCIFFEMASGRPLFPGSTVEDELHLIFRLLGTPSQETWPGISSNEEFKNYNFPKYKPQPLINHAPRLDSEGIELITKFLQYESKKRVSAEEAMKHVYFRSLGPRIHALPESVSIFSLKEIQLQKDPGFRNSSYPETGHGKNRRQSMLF
In experiment [3] the target is T1, DNA-PK/Ku70/Ku85 (Homo sapiens). Description: Inhibition of DNAPK ATP labeling site harbouring GHDEREHPFLVKGGEDLR in human A-375 cells at 0.5 uM by KiNativ Profiling analysis relative to control. The method in brief:
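Live A375 melanoma cells were treated with compound at 0.5 or 5 μM, then lysed. Lysates were labeled with a lysine-reactive ATP or ADP-biotin probe. The read-out was protection of each kinase probe-labeling site from labeling, relative to control.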

Experiment [4] has as its target T2, Kinase suppressor of Ras 2 (Homo sapiens) (UniProt Q6VAB6).
T2 sequence (whole entry): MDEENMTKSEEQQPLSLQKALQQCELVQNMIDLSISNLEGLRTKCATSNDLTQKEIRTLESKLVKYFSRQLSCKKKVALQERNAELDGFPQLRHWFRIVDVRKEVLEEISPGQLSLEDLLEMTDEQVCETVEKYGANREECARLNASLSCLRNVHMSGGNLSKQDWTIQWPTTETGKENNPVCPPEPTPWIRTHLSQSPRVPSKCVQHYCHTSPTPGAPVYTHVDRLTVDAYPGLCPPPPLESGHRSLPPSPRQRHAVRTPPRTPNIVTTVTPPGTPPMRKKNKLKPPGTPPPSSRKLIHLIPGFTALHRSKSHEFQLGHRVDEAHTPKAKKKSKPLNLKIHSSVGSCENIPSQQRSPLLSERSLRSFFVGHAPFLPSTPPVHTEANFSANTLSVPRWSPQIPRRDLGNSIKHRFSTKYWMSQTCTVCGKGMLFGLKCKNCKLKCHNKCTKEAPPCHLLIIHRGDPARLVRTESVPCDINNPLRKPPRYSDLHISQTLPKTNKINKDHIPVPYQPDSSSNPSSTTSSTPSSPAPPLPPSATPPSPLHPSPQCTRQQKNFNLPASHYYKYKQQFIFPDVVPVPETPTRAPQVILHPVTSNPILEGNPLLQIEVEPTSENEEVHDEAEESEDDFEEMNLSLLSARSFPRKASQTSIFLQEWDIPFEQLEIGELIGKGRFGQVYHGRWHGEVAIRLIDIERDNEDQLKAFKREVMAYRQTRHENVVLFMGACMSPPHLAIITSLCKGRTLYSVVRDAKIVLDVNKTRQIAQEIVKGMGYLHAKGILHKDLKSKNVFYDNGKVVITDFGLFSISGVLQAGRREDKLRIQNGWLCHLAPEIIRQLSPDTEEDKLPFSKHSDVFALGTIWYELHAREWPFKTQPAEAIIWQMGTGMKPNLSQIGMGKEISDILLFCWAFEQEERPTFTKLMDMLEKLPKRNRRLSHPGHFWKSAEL
Description: Inhibition of KSR2 ACT labeling site in human A-375 cells at 0.5 uM by KiNativ Profiling analysis relative to control.

In experiment [5] the target is Ribosomal protein S6 kinase alpha-1 (Homo sapiens) (UniProt Q15418). The experiment is described as follows: Inhibition of RSK1 Protein Kinase Domain in human A-375 cells at 0.5 uM by KiNativ Profiling analysis relative to control. In a few lines: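 Live A375 melanoma cells treated with compound at 5 or 0.5 μM, then lysed. Lysate kinases were labeled with a lysine-reactive ATP or ADP-biotin probe. Inhibition was read as protection of labeling sites from the probe.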
Ribosomal protein S6 kinase alpha-1 (Homo sapiens), sequence (Q15418 whole entry, the tested form may be a part): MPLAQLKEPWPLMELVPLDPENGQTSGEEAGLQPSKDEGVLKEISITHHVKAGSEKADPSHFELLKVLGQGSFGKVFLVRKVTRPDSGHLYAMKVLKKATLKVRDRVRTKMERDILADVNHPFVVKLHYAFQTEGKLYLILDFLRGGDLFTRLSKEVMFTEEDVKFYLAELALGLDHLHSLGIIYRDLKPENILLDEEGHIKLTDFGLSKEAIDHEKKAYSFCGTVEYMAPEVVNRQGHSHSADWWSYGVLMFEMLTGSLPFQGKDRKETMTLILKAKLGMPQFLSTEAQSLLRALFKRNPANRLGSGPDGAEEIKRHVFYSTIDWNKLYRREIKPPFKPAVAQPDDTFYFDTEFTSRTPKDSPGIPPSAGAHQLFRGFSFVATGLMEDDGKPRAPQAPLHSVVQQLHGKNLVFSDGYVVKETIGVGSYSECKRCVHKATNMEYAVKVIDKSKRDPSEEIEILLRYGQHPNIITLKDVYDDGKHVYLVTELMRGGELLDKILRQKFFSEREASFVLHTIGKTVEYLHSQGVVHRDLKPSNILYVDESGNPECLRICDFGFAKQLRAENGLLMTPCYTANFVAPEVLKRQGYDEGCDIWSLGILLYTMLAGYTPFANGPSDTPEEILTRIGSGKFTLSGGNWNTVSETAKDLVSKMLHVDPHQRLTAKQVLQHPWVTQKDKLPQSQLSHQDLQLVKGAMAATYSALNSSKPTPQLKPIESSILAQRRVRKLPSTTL

For experiment [6], the target named is Cyclin-dependent kinase 8 (Homo sapiens) (UniProt P49336). The experiment is described as follows: Inhibition of CDK8 Lys2 labeling site in human A-375 cells at 0.05 uM by KiNativ Profiling analysis relative to control.
Cyclin-dependent kinase 8 (Homo sapiens), sequence (P49336 whole entry): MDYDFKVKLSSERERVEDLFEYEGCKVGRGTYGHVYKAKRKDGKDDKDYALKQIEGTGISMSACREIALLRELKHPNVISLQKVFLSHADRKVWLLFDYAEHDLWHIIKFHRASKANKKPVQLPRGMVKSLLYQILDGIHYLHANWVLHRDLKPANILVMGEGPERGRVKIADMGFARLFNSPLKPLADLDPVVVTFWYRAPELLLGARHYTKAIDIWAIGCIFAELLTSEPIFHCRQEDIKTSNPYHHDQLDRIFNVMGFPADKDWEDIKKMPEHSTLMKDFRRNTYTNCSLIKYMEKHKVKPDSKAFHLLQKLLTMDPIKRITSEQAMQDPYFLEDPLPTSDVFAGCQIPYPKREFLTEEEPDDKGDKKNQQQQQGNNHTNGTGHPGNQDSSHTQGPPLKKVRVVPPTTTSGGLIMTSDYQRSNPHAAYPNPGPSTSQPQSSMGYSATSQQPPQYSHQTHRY
The target in experiment [7] is T3, Serine/threonine-protein kinase Nek9 (Homo sapiens) (UniProt Q8TD19).
T3 sequence (whole entry): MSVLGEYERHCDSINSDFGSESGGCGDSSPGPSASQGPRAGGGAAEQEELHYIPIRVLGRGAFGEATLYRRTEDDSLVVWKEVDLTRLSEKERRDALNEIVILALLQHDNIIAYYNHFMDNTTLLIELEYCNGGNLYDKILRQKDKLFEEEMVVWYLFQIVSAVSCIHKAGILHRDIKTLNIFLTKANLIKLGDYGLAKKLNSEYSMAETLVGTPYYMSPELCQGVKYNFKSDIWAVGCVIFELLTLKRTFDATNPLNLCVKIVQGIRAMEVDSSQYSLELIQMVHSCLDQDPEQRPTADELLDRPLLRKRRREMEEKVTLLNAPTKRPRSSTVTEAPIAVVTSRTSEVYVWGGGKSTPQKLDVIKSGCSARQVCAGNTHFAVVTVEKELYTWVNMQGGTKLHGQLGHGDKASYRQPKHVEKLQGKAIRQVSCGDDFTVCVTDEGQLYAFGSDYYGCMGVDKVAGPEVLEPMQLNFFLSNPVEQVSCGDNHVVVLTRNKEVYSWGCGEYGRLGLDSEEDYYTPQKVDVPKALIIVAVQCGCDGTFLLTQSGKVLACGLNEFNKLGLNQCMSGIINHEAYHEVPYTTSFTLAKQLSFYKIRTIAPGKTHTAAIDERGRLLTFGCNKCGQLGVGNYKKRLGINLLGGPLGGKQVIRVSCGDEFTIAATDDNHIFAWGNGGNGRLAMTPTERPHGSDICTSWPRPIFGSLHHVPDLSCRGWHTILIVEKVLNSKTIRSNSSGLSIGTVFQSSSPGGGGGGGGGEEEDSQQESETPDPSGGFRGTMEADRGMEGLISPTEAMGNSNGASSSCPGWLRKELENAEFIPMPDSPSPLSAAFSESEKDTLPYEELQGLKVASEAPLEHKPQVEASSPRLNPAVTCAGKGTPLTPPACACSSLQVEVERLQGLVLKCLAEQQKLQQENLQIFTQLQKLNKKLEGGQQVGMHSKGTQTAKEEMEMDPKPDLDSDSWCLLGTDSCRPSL
The experiment is described as follows: Inhibition of NEK9 ACT labeling site in human A-375 cells at 0.05 uM by KiNativ Profiling analysis relative to control.

By inhibition is commonly meant the relative decrease from the control value, in per cent.

As to `CCN1CCN(Cc2ccc(NC(=O)c3ccc(C)c(/C=C/c4cnc5[nH]ccc5c4OC)c3)cc2C(F)(F)F)CC1`, the inhibition was 13.8% in experiment [1]; 21.3% in experiment [2]; 9.6% in experiment [3]; 16.8% in experiment [4]; 3.2% in experiment [5]; -9.4% in experiment [6]. For the same compound, the inhibition in experiment [7] was -4.6%.

On to `CCN1CCN(Cc2ccc(NC(=O)c3ccc(C)c(Oc4ccnc5[nH]ccc45)c3)cc2C(F)(F)F)CC1`, for which the inhibition in experiment [1] turned out to be 17.1%; in experiment [2], 56.6%; in experiment [3], 3.6%; in experiment [4], 8.5%; in experiment [5], 0.9%; in experiment [6] it was 32.1%. For the same compound, in experiment [7], the inhibition came out at 8.1%.

For the origin of these results see ChEMBL document CHEMBL5696442, “Discovery of type II inhibitors of TGFβ-activated kinase 1 (TAK1) and mitogen-activated protein kinase kinase kinase kinase 2 (MAP4K2)” (J Med Chem, 2015).
